# In ChEMBL document CHEMBL2057085, “Diazaspirocyclic compounds as selective ligands for the α4β2 nicotinic acetylcholine receptor” (Bioorg Med Chem Lett, 2012):
# Legend:
# [1] = molecular target: T1, Neuronal acetylcholine receptor; alpha4/beta2 (Homo sapiens, UniProt P17787+P43681); assay: Displacement of [3H]-epibatidine from human nAChR alpha4beta2 expressed in human SH-EP1 cells; format: cell-based
# How it was run: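 Radioligand binding using [3H]-epibatidine on human α4β2 nAChR expressed in SH-EP1 cells. Affinity reported as Ki, given as the mean.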
# [2] = molecular target: Neuronal acetylcholine receptor subunit alpha-7 (Homo sapiens, UniProt P36544); assay: Binding affinity to human nAChR alpha7 expressed in HEK cells coexpressing RIC3; format: cell-based, HEK293
# Chain of Neuronal acetylcholine receptor subunit alpha-7 (P36544 whole entry): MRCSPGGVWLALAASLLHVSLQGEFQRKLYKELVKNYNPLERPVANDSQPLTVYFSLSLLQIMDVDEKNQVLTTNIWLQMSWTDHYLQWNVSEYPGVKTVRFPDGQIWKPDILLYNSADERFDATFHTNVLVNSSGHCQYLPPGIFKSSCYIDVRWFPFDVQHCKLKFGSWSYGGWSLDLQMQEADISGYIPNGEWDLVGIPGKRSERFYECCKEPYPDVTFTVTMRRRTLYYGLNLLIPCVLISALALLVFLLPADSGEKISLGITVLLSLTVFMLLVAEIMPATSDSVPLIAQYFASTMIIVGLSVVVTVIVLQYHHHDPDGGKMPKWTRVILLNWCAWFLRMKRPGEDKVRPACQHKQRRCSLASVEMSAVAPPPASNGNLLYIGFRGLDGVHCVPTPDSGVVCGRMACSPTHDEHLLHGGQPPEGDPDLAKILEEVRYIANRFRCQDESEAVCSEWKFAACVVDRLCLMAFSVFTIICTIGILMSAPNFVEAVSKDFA
# How it was run: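 Binding measured at human α7 nAChR in HEK cells coexpressing RIC3. Affinity reported as Ki, given as the mean.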
# [3] = molecular target: T2, Neuronal acetylcholine receptor; alpha3/beta4 (Homo sapiens, UniProt P30926+P32297); assay: Binding affinity to human ganglionic nAChR alpha3beta4 expressed in human SHSY-5Y cells; format: cell-based, SH-SY5Y
# T2 sequence (P30926 whole entry): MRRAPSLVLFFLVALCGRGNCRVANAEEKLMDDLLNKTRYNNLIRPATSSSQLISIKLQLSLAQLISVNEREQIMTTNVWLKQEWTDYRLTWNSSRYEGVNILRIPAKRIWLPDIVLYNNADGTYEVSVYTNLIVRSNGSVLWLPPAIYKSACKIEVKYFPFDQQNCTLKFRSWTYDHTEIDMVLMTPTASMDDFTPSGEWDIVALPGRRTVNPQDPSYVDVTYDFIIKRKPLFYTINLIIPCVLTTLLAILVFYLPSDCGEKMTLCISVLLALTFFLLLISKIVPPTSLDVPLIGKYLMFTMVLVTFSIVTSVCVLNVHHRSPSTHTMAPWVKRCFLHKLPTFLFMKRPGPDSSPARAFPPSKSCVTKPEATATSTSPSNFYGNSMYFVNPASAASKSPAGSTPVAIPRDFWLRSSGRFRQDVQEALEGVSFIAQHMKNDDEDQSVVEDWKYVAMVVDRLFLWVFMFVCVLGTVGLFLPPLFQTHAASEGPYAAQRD
# T2 sequence (P32297 whole entry): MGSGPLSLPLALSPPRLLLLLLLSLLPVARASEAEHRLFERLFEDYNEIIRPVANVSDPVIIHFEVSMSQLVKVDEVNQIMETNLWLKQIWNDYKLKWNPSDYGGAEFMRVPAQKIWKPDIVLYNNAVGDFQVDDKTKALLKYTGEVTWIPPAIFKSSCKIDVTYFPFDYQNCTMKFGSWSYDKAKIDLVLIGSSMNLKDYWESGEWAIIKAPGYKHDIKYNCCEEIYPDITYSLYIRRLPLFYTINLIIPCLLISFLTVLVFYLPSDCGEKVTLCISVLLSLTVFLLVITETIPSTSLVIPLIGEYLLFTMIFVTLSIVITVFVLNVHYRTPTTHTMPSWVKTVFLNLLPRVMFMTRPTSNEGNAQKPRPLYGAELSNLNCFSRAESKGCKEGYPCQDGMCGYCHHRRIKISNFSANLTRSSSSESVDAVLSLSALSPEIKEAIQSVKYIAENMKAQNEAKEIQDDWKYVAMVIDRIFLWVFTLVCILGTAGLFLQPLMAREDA
# How it was run: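 Binding measured on the α3β4 subtype endogenous to human SHSY-5Y clonal cells. Affinity reported as Ki, given as the mean.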
# [4] = molecular target: Acetylcholine receptor; alpha1/beta1/delta/gamma (Homo sapiens, UniProt P02708+P07510+P11230+Q07001); assay: Binding affinity to human muscle nAChR alpha1beta1gammadelta expressed in human TE-671 cells; format: cell-based
# Chain of Acetylcholine receptor; alpha1/beta1/delta/gamma (P02708 whole entry): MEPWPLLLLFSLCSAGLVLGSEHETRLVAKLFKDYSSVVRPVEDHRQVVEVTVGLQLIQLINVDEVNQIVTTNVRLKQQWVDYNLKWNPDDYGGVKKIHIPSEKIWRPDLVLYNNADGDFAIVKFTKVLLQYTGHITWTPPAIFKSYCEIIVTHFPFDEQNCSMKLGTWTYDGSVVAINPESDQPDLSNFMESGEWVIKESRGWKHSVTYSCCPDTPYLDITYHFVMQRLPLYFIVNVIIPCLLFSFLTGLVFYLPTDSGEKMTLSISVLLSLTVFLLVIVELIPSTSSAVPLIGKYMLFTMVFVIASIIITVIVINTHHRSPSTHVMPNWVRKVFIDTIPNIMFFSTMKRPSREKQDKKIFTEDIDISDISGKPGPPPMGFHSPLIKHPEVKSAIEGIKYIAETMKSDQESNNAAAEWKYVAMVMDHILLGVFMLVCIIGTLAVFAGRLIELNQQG
# Chain of Acetylcholine receptor; alpha1/beta1/delta/gamma (P07510 whole entry): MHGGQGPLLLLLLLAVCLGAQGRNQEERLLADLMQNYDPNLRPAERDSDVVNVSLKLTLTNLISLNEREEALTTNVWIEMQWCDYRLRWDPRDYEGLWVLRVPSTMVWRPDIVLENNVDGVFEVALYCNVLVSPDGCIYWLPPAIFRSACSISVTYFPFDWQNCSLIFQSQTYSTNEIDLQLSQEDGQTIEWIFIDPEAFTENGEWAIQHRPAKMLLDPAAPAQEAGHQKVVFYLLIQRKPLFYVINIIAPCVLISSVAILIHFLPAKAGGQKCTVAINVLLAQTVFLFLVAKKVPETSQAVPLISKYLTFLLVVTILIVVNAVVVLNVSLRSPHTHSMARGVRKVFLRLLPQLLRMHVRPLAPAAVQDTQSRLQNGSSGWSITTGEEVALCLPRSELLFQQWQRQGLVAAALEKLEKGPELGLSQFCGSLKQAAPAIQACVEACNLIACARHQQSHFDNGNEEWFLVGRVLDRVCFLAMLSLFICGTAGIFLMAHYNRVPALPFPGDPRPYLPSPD
# Chain of Acetylcholine receptor; alpha1/beta1/delta/gamma (P11230 whole entry): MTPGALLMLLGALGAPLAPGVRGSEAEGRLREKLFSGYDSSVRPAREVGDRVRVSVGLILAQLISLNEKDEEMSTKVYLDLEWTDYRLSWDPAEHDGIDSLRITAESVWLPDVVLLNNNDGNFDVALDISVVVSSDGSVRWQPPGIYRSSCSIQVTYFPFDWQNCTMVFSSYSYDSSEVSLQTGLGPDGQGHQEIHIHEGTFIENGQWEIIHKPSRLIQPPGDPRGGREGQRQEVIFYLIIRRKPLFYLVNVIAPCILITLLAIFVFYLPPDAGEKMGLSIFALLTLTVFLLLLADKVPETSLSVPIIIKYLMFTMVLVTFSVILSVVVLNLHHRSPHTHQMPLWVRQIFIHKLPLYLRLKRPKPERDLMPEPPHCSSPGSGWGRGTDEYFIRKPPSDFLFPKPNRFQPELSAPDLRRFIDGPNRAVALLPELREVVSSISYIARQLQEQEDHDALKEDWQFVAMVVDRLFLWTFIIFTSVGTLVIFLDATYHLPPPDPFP
# Chain of Acetylcholine receptor; alpha1/beta1/delta/gamma (Q07001 whole entry): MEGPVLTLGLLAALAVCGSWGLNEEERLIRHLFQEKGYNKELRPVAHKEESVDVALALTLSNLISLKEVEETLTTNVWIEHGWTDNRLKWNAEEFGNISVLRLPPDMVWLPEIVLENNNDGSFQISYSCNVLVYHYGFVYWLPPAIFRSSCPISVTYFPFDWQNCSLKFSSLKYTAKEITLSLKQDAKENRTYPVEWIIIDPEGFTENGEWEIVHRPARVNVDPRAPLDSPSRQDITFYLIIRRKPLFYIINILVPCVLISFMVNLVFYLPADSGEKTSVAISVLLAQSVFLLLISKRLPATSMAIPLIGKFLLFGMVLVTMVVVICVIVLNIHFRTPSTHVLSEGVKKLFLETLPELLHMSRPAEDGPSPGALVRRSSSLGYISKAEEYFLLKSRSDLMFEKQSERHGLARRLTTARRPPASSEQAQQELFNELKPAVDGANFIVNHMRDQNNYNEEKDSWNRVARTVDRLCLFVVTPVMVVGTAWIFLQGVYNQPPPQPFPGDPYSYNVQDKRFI
# How it was run: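 Binding carried out in TE-671 cells as the muscle-type receptor source. Affinity reported as Ki, given as the mean.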
# [5] = molecular target: T1, Neuronal acetylcholine receptor; alpha4/beta2; assay: Antagonist activity at human nAChR alpha4beta2 expressed in human SH-EP1 cells assessed as calcium flux by fluorescence analysis relative to nicotine; format: functional, cell-based
# [6] = molecular target: Neuronal acetylcholine receptor; alpha4/beta2 (Rattus norvegicus, UniProt P09483+P12390); assay: Displacement of [3H]-nicotine from rat nAChR alpha4beta2 in rat cortex
# [7] = molecular target: T2, Neuronal acetylcholine receptor; alpha3/beta4; assay: Agonist activity at human ganglionic nAChR alpha3beta4 expressed in human SHSY-5Y cells assessed as calcium flux by fluorescence analysis
# [8] = molecular target: T2, Neuronal acetylcholine receptor; alpha3/beta4; assay: Agonist activity at human ganglionic nAChR alpha3beta4 expressed in human SHSY-5Y cells assessed as calcium flux by fluorescence analysis relative to nicotine; settings: SH-SY5Y
# T1 sequence (P17787 whole entry): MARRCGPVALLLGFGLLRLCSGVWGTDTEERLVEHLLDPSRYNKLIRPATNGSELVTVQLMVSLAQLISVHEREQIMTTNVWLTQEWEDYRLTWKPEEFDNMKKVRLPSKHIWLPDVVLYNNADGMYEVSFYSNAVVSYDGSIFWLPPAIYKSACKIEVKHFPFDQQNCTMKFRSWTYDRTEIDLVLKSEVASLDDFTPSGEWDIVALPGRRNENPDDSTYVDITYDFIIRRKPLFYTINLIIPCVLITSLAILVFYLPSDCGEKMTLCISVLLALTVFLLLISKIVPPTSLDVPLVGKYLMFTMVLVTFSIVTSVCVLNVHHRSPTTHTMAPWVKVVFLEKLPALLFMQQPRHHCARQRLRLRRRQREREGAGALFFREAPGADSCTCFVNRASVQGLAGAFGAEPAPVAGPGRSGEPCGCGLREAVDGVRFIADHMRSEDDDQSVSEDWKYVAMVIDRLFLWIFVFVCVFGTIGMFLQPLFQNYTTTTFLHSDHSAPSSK
# T1 sequence (P43681 whole entry): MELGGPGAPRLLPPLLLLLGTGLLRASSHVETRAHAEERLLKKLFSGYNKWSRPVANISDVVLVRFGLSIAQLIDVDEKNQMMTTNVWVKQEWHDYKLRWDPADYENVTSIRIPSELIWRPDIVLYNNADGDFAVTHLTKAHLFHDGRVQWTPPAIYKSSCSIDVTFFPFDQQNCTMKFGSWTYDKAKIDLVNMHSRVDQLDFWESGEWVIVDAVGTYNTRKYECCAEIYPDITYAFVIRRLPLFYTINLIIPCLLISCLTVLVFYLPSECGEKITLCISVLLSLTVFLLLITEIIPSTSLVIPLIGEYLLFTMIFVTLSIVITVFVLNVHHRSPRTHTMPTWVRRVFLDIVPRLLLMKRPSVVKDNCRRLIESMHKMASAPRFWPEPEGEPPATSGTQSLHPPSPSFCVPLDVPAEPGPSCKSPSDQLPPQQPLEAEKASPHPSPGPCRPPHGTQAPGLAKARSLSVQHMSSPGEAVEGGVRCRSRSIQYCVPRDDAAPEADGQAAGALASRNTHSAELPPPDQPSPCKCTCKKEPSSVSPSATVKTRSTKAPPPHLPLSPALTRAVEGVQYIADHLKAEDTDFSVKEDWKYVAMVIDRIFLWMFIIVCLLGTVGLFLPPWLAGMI
SMILES,Ki [1] [nM],Ki [2] [nM],Ki [3] [nM],Ki [4] [nM],Emax [5] [%],Ki [6] [nM],EC50 [7] [nM],Emax [8] [%]
c1cncc(N2CCC3(CC4CCN3CC4)C2)c1 (stereo unspecified),32,8000,1100,11000,92,5.7,6900,4.2
c1cncc(N2CCC3(CCCN3)C2)c1 (stereo unspecified) [TC-2216],29,6900,1200,5700,–,75,55000,9.6
c1cncc(N2CCC3(C2)C2CCN3CC2)c1 (stereo unspecified),10,7600,560,580,92,34,2600,29
c1cncc(N2CCC3(CC4CCN3C4)C2)c1 (stereo unspecified),29,7900,2400,9900,92,40,31000,3.1
